Data on 19 molecules can be found in ChEMBL document CHEMBL1154833, “Curcuminoid analogs with potent activity against Trypanosoma and Leishmania species” (Eur J Med Chem, 2010).

Series [1] has as its system Trypanosoma brucei brucei. In words: Antitrypanosomal activity against diminazene-resistant Trypanosoma brucei brucei deltaTbat1-KO after 48 hrs by alamar blue assay. In kind it is functional, organism-based. For orientation: The colour change of resazurin is a common sign of viable cells or microbes.
A further series deals with Trypanosoma evansi. As to the kind of experiment: Antitrypanosomal activity against Trypanosoma evansi ITMAV170475 after 48 hrs by alamar blue assay. In kind it is functional, organism-based. The conditions noted are these: ITMAV170475, 48 h. Summed up: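 Culture-adapted T. evansi ITMAV170475 seeded at 1.5 ×10⁵ trypanosomes/ml in HMI9/20% FBS. Exposed to compound for 48 h, then incubated with Alamar Blue for 24 h, all at 37 °C under CO2. Assay validated against hemocytometer cell counts. EC50 from a variable-slope sigmoid fit.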

In another series the test system is Leishmania mexicana. As to the kind of experiment: Antileishmanial activity against Leishmania mexicana MNYC/BZ/62/M379 amastigotes after 48 hrs by alamar blue assay. In kind it is functional, organism-based. Particulars: Leishmania mexicana, MNYC/BZ/62/M379, 48 h; read-out: EC50. In a few lines: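 Axenic L. mexicana MNYC/BZ/62/M379 amastigotes kept at 33 °C under CO2 in Schneider's Drosophila medium with 20% FBS and 0.3% gentamycin. Alamar Blue fluorescence read-out.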

The test system of series [2] is Trypanosoma brucei brucei. As to the kind of experiment: Antitrypanosomal activity against Trypanosoma brucei brucei 427 after 48 hrs by alamar blue assay. Format: functional, organism-based. The conditions noted are these: Trypanosoma brucei, 427, 48 h; read-out: EC50.
In another series the test system is HEK293. As to the kind of experiment: Cytotoxicity against HEK293 cells after 16 hrs by alamar blue assay. In kind it is cell-based, Homo sapiens. The conditions noted are these: Homo sapiens, HEK293, 16 h; read-out: EC50. In a few lines:
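HEK293T cells grown in DMEM-based medium with 10% newborn bovine serum at 37 °C, 5% CO2. Doubling dilutions of compound added for 16 h, then resazurin added. Fluorescence read at emission 590 nm after a further 24 h.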

Another series concerns Leishmania major. As to the kind of experiment: Antileishmanial activity against Leishmania major Friedlin promastigotes after 48 hrs by alamar blue assay. Format: functional, organism-based. Particulars: Leishmania major, Friedlin, 48 h; read-out: EC50. In a few lines:
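L. major Friedlin promastigotes grown in HOMEM with 10% FBS at 25 °C. Alamar Blue fluorescence assay in 96-well plates. 3–6 independent experiments unless noted.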

The test system of series [3] is Trypanosoma brucei brucei. In words: Antitrypanosomal activity against multidrug-resistant Trypanosoma brucei brucei B48 after 48 hrs by alamar blue assay. Particulars: B48, 48 h. In kind it is functional, organism-based.
For series [4], the system named is Trypanosoma brucei brucei. As to the kind of experiment: Selectivity ratio of EC50 for Trypanosoma brucei brucei B48 to EC50 for Trypanosoma brucei brucei 427. In kind it is functional. In a few lines:
(§1)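 T. b. brucei bloodstream forms (strain 427, its ΔTbAT1 clone, and the pentamidine-adapted B48 line derived from it) cultured in HMI9 with 10% FBS at 37 °C under CO2. EC50 for each line from the Alamar Blue fluorescence assay with sigmoid fitting, and the ratio taken between lines.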

Series [5] concerns Trypanosoma brucei brucei. In words: Selectivity ratio of EC50 for Trypanosoma brucei brucei 427 to EC50 for Trypanosoma brucei brucei deltaTbat1-KO. In kind it is functional. In a few lines: as §1
Series [6] in a line: Selectivity index, ratio of EC50 for HEK cells to EC50 for Trypanosoma brucei brucei B48. In kind it is toxicity, cell-based, HEK293. The conditions noted are these: human, HEK cells versus Trypanosoma brucei brucei B48; read-out: Ratio EC50.
A short description of series [7]: Selectivity index, ratio of EC50 for HEK cells to EC50 for Trypanosoma brucei brucei 427. In kind it is toxicity, cell-based, HEK293. The conditions noted are these: human, HEK cells versus Trypanosoma brucei brucei 427; read-out: Ratio EC50.
In series [8] the test system is Trypanosoma brucei brucei. In words: Selectivity ratio of EC50 for Trypanosoma brucei brucei 427 to EC50 for Trypanosoma brucei brucei B48. Format: functional. In a few lines:
as §1

The test system of series [9] is Trypanosoma brucei brucei. As to the kind of experiment: Antitrypanosomal activity against Trypanosoma brucei brucei GUTat 3.1. Format: functional, organism-based.
The nature of series [10]: Selectivity index, ratio of EC50 for HEK cells to EC50 for Leishmania major Friedlin promastigotes. Format: toxicity, cell-based, HEK293. The conditions noted are these: human, HEK cells versus Leishmania major Friedlin promastigotes; read-out: Ratio EC50. Summed up:
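Ratio of HEK EC50 to parasite EC50. For HEK293T cells in DMEM with 10% newborn bovine serum at 37 °C and 5% CO2, doubling dilutions of compound were added for 16 h, then Alamar Blue, and fluorescence (em 590 nm) was read after another 24 h. L. major Friedlin promastigotes were grown in HOMEM with 10% FBS at 25 °C and tested by Alamar Blue. EC50 values came from sigmoid non-linear regression.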

Each structure is given as a SMILES string. A value given as a limit tells only on which side of the number the result lay.

For orientation: EC50 means the midpoint of the concentration-response curve. Turning to `COc1cc(/C=C/C(=O)CC(=O)/C=C/c2ccc(O)c(O)c2)ccc1O`, the EC50 in series [1] turned out to be 1.1 µM; with Trypanosoma evansi it was 1.1 µM; with Leishmania mexicana, 3.2 µM; in series [2], 0.87 µM; with HEK293 it was 36 µM; in the series with Leishmania major it was 4.3 µM. In addition, the EC50 in series [3] is 2.7 µM. For the same molecule, in series [4], the “Ratio EC50” value was 3.1.
With `COc1cc(/C=C/C(=O)CC(=O)/C=C/c2ccc(OC(=O)c3ccccc3)c(OC)c2)ccc1O`, the EC50 in [1] stood at 3.8 µM; with Trypanosoma evansi it was 1.5 µM; with Leishmania mexicana, 76 µM; in series [2], 3.1 µM; in the series on HEK293, 94 µM; in the series on Leishmania major it was 9.3 µM. Further, the EC50 in series [3] stood at 2.1 µM.
In the case of `O=C(/C=C/c1ccc(O)cc1)CC(=O)/C=C/c1ccc(O)c(O)c1`, the “Ratio EC50” value in series [5] is 2.7. In addition, the EC50 in series [1] amounted to 1.8 µM; in the series with Leishmania mexicana, 21 µM; in series [2] it was 0.65 µM; with HEK293, 30 µM; in the series with Leishmania major, 22 µM; in [3], 1 µM.
Consider `COc1cc(CC/C=C/C(=O)CCc2ccc(O)c(OC)c2)ccc1O`, for which the EC50 in [1] came out at 0.082 µM; in the series on Trypanosoma evansi, 0.17 µM; in the series on Leishmania mexicana, 17 µM; in [2] it was 0.053 µM; in the series with HEK293, 24 µM; with Leishmania major, 8.9 µM. The molecule also showed an EC50 in series [3] of 0.023 µM. The selectivity ratio in [6] is more than 1000; in series [7], 453.
Regarding `C=CCOc1ccc(/C=C/C(=O)CC(=O)/C=C/c2ccc(O)c(OC)c2)cc1OC`, the EC50 in series [1] stood at 2.2 µM; with Trypanosoma evansi, 1.6 µM; in the series on Leishmania mexicana it was 12 µM; in series [2], 2.4 µM; in the series on HEK293 it was 270 µM; with Leishmania major, 5.7 µM. In series [3], this molecule came in with an EC50 of 12 µM. Moreover, the “Ratio EC50” value in series [4] turned out to be 5.
`C=CCOc1ccc(/C=C/C(=O)CC(=O)/C=C/c2ccc(OCC=C)c(OC)c2)cc1OC`: the EC50 in [1] is 1.9 µM; with Trypanosoma evansi, 5.6 µM; with Leishmania mexicana, more than 100 µM; in [2], 1.6 µM; in the series on HEK293 it was more than 500 µM; in the series on Leishmania major, 25 µM. In series [3], this molecule returned an EC50 of 5.8 µM. Further, in series [4], the “Ratio EC50” value was 3.6.
With `COc1cc(/C=C/C(=O)CC(=O)/C=C/c2ccc(OCC=C(C)C)c(OC)c2)ccc1OCC=C(C)C`, the EC50 in series [1] was 1.6 µM; with Leishmania mexicana, 27 µM; in [2] it was 1.2 µM; in the series with HEK293, more than 1000 µM; in the series on Leishmania major, more than 100 µM; in [3] it was 1.3 µM. For the same molecule, in [7], the selectivity ratio is more than 1000.
As for `COc1cc(/C=C/C(=O)CC(=O)/C=C/c2ccc(OC(=O)c3ccccc3)cc2)ccc1O`, the EC50 in [1] was 7.8 µM; in the series on Trypanosoma evansi, 2.9 µM; in the series with Leishmania mexicana, more than 100 µM; in series [2], 3.7 µM; with HEK293, more than 500 µM; with Leishmania major, 20 µM. For the same molecule, the EC50 in series [3] worked out at 7.8 µM.
As for `COc1ccc(CC/C=C/C(=O)CCc2ccc(OC)c(OC)c2)cc1OC`, the EC50 in [1] turned out to be 1.6 µM; in the series on Leishmania mexicana, 28 µM; in series [2], 1.9 µM; in the series with HEK293, 26 µM; with Leishmania major, 12 µM; in [3] it was 0.023 µM. Moreover, in series [8], the “Ratio EC50” value turned out to be 83.
Regarding `COc1cc(/C=C/C(=O)/C=C/CCc2ccc(O)c(OC)c2)ccc1O`, the EC50 stood at 0.22 µM in series [1]; 0.21 µM in the series on Trypanosoma evansi; 4.6 µM with Leishmania mexicana; 0.22 µM in series [2]; 8.1 µM in the series with HEK293; 2.7 µM in the series on Leishmania major. The molecule also showed an EC50 in series [3] of 0.1 µM.
For `COc1cc(CC/C=C/C(O)CCc2ccc(O)c(OC)c2)ccc1O` (stereo unspecified), the EC50 in series [1] turned out to be 42 µM; with Leishmania mexicana, 64 µM; in [2], 40 µM; in the series with HEK293 it was 130 µM; with Leishmania major, 50 µM; in [3], 6.3 µM. Also, in series [7], the selectivity ratio turned out to be 3.
For the molecule `COc1cc(/C=C/C(=O)CC(=O)/C=C/c2ccc(O)c(OC)c2)ccc1O` [CURCUMIN], the EC50 stood at 4.7 µM in series [1]; 2 µM with Trypanosoma evansi; 16 µM in the series with Leishmania mexicana; 2.5 µM in [2]; 37 µM in the series on HEK293; 33 µM in the series on Leishmania major. In addition, the EC50 in [3] was 2.9 µM; in series [9], 4.8 µM.
With `O=C(CCc1ccc(O)c(O)c1)CC(=O)CCc1ccc(O)c(O)c1` [DIDEMETHYLTETRAHYDROCURCUMIN], the EC50 in series [1] was 1.5 µM; in the series with Leishmania mexicana, 53 µM; in series [2] it was 1.9 µM; with HEK293, 150 µM; in the series with Leishmania major it was more than 100 µM; in series [3], 1.7 µM.
Take `CC(=O)NCC(=O)O.N=C(N)c1ccc(/N=N/Nc2ccc(C(=N)N)cc2)cc1` [DIMINAZEN ACETURATE]: the “Ratio EC50” value in [5] was determined as 20.
With `N=C(N)c1ccc(/N=N/Nc2ccc(C(=N)N)cc2)cc1` [DIMINAZENE], the EC50 came to 2.4 µM in series [1], 0.018 µM in the series with Trypanosoma evansi, 0.12 µM in series [2] and 1 µM in series [3].
For the molecule `COc1cc(CCC(=O)CC(O)CCc2ccc(O)c(OC)c2)ccc1O` (stereo unspecified) [HEXAHYDROCURCUMIN], the EC50 in series [1] is 38 µM; in the series on Leishmania mexicana, more than 100 µM; in [2] it was 17 µM; with HEK293 it was 370 µM; with Leishmania major, more than 100 µM; in series [3], 5.9 µM.
`O=C(CCc1ccc(O)cc1)CC(=O)CCc1ccc(O)cc1` [LETESTUIANIN C]: the EC50 was determined as 4 µM in [1]; 64 µM in the series with Leishmania mexicana; 2.5 µM in series [2]; 350 µM with HEK293; 80 µM in the series with Leishmania major; 5.1 µM in [3].
As for `COc1cc(CCC(=O)CC(=O)CCc2ccc(O)c(OC)c2)ccc1O` [TETRAHYDROCURCUMIN], the EC50 in [1] was found to be 37 µM; in the series with Leishmania mexicana, 43 µM; in [2], 21 µM; with HEK293 it was 120 µM; with Leishmania major it was 90 µM; in series [3], 12 µM.
`COc1ccc(/C=C/C(=O)CC(=O)/C=C/c2ccc(OC)c(OC)c2)cc1OC` [TETRAMETHOXYCURCUMIN]: the EC50 in series [1] turned out to be 0.62 µM; in the series with Leishmania mexicana, 10 µM; in [2], 0.45 µM; in the series on HEK293, 200 µM; in the series on Leishmania major, 2.8 µM; in series [3] it was 0.77 µM. Further, the selectivity ratio in series [10] is 70.
